How the values were obtained:
[1] = Inhibition of PRKCB2 at 1 uM
[2] = molecular target: Vascular endothelial growth factor receptor 2 (Homo sapiens) (UniProt P35968); test: Inhibition of KDR at 1 uM
[3] = molecular target: Glycogen synthase kinase-3 beta (Homo sapiens, UniProt P49841); test: Inhibition of GSK3B at 1 uM
Aurora kinase A = molecular target: T1, Aurora kinase A (Homo sapiens, UniProt O14965); test: Inhibition of Aurora A
T1 sequence (O14965 whole entry): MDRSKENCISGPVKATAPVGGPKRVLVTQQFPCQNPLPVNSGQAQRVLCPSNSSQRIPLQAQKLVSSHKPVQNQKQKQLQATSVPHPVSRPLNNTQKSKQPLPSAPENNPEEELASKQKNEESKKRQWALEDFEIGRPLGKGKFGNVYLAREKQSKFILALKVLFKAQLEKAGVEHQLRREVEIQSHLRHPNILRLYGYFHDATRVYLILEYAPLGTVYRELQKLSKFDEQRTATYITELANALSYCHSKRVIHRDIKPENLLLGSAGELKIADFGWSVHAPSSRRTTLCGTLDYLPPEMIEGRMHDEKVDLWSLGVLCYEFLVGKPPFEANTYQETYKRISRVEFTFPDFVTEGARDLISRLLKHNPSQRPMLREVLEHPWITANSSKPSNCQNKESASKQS

NCI-H460 = test: Antiproliferative activity against human H460 cells after 72 hrs by resazurin reduction assay; type: functional, cell-based; conditions: NCI-H460, 72 h
Summary of the method: (§1)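 Cells seeded at 3,000 per well, left to adhere overnight, then given inhibitor as a 3-fold serial dilution from 0.0169 nM to 10 μM. After 72 h, 250 μg/mL resazurin was added, followed by 6 h more at 37 °C. Fluorescence was read at ex 560 / em 590 nm.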

[4] = molecular target: Calcium/calmodulin-dependent protein kinase type II subunit alpha (Homo sapiens) (UniProt Q9UQM7); test: Inhibition of CAMK2A at 1 uM
Calcium/calmodulin-dependent protein kinase type II subunit alpha (Homo sapiens), sequence (Q9UQM7 whole entry): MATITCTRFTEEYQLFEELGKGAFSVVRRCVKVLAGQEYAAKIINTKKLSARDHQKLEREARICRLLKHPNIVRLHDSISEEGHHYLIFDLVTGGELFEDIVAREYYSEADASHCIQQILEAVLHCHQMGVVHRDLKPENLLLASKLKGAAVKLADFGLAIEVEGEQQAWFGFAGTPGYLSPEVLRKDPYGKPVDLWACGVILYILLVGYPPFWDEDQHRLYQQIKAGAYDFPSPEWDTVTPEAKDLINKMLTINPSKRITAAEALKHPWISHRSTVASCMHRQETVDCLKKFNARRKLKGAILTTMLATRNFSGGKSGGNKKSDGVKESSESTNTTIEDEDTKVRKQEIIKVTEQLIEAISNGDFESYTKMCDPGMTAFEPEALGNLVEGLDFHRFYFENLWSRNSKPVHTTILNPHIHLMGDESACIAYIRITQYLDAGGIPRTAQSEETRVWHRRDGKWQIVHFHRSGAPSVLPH

[5] = molecular target: Epidermal growth factor receptor (Homo sapiens) (UniProt P00533); test: Inhibition of EGFR at 1 uM
Epidermal growth factor receptor (Homo sapiens), sequence (P00533 whole entry): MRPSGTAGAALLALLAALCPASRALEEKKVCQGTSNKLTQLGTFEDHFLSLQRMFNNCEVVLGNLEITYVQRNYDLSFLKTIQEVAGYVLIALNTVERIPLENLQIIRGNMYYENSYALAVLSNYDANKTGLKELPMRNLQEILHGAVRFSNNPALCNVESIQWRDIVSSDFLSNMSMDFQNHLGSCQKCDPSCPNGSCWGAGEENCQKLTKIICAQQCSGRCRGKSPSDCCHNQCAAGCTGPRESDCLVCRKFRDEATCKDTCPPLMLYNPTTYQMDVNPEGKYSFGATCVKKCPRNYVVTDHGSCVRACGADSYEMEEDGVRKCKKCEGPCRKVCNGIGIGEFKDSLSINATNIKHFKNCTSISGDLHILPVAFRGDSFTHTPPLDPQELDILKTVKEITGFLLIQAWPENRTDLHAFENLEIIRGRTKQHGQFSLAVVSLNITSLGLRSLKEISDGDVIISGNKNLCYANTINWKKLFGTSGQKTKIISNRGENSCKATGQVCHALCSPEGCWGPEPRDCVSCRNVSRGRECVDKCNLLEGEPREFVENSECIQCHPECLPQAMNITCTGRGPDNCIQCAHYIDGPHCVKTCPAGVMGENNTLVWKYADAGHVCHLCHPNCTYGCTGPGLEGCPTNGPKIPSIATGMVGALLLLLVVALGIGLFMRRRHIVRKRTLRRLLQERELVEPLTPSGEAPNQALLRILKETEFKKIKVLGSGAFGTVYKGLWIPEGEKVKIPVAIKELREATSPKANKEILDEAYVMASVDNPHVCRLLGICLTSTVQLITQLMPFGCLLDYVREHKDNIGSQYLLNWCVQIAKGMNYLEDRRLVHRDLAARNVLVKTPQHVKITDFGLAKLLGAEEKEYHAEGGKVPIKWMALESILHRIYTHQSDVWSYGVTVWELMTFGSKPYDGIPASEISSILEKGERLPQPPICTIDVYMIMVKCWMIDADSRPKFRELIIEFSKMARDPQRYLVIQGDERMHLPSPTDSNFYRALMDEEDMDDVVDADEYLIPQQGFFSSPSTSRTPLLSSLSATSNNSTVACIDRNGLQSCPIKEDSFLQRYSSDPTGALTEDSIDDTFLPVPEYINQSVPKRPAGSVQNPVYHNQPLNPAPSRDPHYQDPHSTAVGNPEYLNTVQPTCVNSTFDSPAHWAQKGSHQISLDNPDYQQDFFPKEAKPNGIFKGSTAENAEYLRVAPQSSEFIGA

[6] = molecular target: Serine/threonine-protein kinase PAK 4 (Homo sapiens) (UniProt O96013); test: Inhibition of PAK4 at 1 uM
Serine/threonine-protein kinase PAK 4 (Homo sapiens), sequence (O96013 whole entry, looked up): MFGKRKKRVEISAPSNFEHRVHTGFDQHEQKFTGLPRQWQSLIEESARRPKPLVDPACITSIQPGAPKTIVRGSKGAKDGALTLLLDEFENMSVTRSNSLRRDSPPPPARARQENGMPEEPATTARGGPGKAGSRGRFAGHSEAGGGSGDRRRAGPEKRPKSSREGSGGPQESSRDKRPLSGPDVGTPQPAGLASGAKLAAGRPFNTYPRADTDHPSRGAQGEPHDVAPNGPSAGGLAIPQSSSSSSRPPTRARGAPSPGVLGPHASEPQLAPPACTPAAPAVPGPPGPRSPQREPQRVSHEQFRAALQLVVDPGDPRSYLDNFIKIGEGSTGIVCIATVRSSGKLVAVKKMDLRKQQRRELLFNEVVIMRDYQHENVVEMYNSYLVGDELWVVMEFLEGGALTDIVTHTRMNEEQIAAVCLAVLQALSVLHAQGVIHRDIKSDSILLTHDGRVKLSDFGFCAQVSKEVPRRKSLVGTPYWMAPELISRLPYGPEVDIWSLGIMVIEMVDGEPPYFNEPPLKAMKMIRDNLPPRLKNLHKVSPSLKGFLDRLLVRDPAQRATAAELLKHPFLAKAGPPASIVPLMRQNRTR

[7] = molecular target: T2, Serine/threonine-protein kinase Sgk1 (Homo sapiens) (UniProt O00141); test: Inhibition of SGK at 1 uM
T2 sequence (whole entry): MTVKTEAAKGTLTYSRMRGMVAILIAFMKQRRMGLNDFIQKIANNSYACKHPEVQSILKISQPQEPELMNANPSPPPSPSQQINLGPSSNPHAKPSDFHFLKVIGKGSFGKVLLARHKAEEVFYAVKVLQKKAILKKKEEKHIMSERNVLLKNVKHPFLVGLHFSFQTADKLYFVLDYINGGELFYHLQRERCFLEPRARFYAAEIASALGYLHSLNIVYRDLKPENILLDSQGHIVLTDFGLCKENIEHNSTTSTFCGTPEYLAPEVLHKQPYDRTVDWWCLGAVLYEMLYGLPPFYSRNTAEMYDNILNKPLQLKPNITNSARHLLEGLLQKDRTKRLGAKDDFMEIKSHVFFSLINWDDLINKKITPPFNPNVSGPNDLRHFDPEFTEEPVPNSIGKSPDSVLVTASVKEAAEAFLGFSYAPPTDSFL

[8] = molecular target: T3, 3-phosphoinositide-dependent protein kinase 1 (Homo sapiens, UniProt O15530); test: Inhibition of recombinant human His-tagged PDK1 catalytic domain using Ac-Sox-PKTFCGTPEYLAPEVRREPRILSEEEQEMFRDFDYIAD-NH2 as substrate by fluorescence-based spectrophotometry
T3 sequence (O15530 whole entry): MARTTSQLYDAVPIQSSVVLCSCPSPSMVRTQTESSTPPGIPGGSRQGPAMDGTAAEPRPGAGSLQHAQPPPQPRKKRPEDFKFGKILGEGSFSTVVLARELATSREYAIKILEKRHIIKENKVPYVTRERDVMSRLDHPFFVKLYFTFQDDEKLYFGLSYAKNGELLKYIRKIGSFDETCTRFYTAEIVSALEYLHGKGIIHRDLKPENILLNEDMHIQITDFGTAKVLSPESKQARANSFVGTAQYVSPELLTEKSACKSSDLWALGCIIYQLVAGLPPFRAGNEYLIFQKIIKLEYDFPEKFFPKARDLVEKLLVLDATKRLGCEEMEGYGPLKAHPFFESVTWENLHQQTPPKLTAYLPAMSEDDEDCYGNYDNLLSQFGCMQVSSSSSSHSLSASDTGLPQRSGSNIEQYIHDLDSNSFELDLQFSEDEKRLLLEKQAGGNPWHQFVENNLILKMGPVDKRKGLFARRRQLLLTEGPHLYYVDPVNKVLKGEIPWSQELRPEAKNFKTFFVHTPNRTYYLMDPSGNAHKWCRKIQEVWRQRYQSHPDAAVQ

[9] = molecular target: Serine/threonine-protein kinase MARK1 (Homo sapiens, UniProt Q9P0L2); test: Inhibition of MARK1
[10] = molecular target: RAC-alpha serine/threonine-protein kinase (Homo sapiens, UniProt P31749); test: Inhibition of AKT1 at 1 uM
RAC-alpha serine/threonine-protein kinase, sequence (P31749 whole entry): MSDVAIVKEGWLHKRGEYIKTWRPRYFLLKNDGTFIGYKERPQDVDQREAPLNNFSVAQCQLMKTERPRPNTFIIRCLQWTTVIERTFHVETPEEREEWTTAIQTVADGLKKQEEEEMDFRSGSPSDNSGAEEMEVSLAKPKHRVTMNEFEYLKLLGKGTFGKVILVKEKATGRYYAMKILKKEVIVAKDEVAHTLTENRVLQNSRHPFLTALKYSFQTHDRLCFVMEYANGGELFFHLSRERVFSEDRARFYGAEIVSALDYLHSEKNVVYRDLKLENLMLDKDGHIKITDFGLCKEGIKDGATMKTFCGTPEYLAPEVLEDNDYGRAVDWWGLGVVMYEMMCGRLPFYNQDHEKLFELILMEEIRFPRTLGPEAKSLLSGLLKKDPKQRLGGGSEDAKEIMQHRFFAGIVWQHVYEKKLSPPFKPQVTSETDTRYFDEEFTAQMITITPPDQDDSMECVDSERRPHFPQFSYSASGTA

[11] = molecular target: Serine/threonine-protein kinase Chk2 (Homo sapiens) (UniProt O96017); test: Inhibition of CHEK2 at 1 uM
[12] = molecular target: Casein kinase I isoform alpha (Homo sapiens) (UniProt P48729); test: Inhibition of CSNK1A1 at 1 uM
Casein kinase I isoform alpha (Homo sapiens), sequence (P48729 2-337 limits assumed): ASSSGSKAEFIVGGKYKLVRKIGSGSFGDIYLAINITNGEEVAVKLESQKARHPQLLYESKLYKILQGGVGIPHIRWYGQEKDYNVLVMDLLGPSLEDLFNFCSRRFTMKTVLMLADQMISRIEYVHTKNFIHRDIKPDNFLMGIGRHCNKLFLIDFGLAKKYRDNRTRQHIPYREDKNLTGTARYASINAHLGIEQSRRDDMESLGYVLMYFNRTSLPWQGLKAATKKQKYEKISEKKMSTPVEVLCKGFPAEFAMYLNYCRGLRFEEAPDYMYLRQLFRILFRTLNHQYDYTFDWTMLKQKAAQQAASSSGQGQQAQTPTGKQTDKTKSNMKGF

[13] = molecular target: Serine/threonine-protein kinase pim-2 (Homo sapiens) (UniProt Q9P1W9); test: Inhibition of PIM2 at 1 uM
Serine/threonine-protein kinase pim-2 (Homo sapiens), sequence (Q9P1W9 whole entry, looked up): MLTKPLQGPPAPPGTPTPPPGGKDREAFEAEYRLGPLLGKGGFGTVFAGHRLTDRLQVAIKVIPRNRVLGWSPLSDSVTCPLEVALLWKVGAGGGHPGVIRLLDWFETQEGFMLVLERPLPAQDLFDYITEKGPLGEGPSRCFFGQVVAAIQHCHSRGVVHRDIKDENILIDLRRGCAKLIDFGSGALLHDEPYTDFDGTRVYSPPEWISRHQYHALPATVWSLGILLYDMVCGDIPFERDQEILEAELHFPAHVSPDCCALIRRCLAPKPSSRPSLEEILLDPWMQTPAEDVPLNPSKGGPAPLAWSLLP

[14] = molecular target: Proto-oncogene tyrosine-protein kinase Src (Homo sapiens) (UniProt P12931); test: Inhibition of SRC at 1 uM
[15] = molecular target: T4, Serine/threonine-protein kinase 3 (Homo sapiens) (UniProt Q13188); test: Inhibition of STK3 at 1 uM
T4 sequence (whole entry): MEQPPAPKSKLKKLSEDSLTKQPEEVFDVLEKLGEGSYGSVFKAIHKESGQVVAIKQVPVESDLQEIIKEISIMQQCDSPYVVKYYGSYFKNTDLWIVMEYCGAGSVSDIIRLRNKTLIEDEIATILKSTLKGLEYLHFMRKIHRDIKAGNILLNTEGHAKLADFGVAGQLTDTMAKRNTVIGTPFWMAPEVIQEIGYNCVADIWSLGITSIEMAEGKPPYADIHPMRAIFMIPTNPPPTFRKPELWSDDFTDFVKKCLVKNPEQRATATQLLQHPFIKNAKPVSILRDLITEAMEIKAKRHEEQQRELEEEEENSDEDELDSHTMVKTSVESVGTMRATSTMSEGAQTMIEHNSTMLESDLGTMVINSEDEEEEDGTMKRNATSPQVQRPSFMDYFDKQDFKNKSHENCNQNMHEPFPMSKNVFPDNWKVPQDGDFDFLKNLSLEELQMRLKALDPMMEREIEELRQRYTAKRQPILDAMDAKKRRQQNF

A549 = test: Antiproliferative activity against human A549 cells after 72 hrs by resazurin reduction assay; type: functional, cell-based; conditions: A549, 72 h; summary of the method: as §1

Vascular endothelial growth factor receptor 2 (Homo sapiens), sequence (P35968 whole entry): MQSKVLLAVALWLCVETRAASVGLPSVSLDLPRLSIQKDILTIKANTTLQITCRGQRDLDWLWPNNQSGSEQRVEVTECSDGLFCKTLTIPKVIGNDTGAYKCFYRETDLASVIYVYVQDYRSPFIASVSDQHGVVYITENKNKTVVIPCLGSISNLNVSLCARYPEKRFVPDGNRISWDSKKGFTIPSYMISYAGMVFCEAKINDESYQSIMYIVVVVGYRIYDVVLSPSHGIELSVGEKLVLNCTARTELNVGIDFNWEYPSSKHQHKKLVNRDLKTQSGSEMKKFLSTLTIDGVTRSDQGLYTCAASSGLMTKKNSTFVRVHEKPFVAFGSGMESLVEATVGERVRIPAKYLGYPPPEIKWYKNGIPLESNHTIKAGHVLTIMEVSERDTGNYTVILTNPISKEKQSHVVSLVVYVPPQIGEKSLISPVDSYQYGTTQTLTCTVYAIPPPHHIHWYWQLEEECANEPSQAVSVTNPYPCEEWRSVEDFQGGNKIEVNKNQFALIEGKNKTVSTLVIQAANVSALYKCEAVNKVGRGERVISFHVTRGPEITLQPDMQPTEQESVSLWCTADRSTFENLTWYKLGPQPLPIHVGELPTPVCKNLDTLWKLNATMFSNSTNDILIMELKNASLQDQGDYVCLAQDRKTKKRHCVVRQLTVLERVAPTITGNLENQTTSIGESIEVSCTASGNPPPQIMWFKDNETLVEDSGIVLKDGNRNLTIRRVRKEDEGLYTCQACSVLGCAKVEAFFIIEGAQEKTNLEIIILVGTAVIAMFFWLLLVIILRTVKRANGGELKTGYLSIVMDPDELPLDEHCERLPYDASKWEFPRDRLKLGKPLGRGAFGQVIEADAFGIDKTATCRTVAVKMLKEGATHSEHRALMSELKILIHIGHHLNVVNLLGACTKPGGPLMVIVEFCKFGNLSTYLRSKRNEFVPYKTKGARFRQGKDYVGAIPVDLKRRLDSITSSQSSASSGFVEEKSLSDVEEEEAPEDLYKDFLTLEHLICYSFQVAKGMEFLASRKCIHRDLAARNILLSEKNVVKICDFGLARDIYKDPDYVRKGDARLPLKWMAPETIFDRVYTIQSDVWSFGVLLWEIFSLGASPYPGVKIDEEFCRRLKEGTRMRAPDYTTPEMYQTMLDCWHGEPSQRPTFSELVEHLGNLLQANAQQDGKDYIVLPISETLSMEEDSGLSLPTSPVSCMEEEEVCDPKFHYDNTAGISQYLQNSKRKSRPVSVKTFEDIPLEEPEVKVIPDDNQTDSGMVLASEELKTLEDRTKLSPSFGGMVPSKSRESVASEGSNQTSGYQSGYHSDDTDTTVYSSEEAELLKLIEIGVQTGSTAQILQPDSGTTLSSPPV

| inhibition [1] [%] | inhibition [2] [%] | inhibition [3] [%] | IC50 (Aurora kinase A) [nM] | EC50 (NCI-H460) [nM] | inhibition [4] [%] | inhibition [5] [%] | inhibition [6] [%] | inhibition [7] [%] | Ki [8] [nM] | IC50 [9] [nM] | inhibition [10] [%] | inhibition [11] [%] | inhibition [12] [%] | inhibition [13] [%] | inhibition [14] [%] | inhibition [15] [%] | EC50 (A549) [nM] | Structure (SMILES) |
| --- | --- | --- | --- | --- | --- | --- | --- | --- | --- | --- | --- | --- | --- | --- | --- | --- | --- | --- |
| 1 | 34 | 42 | 820 | 1700 | 32 | -2 | 25 | 30 | 1.4 | 1300 | 15 | 94 | 7 | -2 | 14 | 0 | 5200 | CC(=O)N1CC[C@@H](Nc2cncc(C(=O)c3cn(C(C)C)c4ncnc(N)c34)n2)[C@H]1c1ccccc1 |
| 15 | 51 | 76 | 460 | 1900 | 73 | 1 | 46 | 61 | 1.4 | 590 | 57 | 99 | 4 | 7 | 21 | 12 | 2200 | CC(=O)N1CC[C@@H](Nc2cncc(C(=O)c3cn(C(C)C)c4ncnc(N)c34)n2)[C@H]1c1ccc(F)cc1 |
| 14 | 49 | 66 | 140 | 700 | 62 | 7 | 63 | 48 | 0.7 | 110 | 62 | 98 | 7 | 9 | 29 | 13 | 1800 | CC(C)n1cc(C(=O)c2cncc(N[C@@H]3CCN(C=O)[C@@H]3c3ccc(F)cc3)n2)c2c(N)ncnc21 |
